Source: publication PMC9302689 (British Journal of Clinical Pharmacology, 2022)

Experiments:
[1] = system: healthy male subjects; test: Treatment emergent adverse events; format: in vivo, human; details: for Incidence of TEAE: Somnolence / Incidence of TEAE: Vomiting / Incidence of TEAE: Dizziness / Incidence of TEAE: Dizziness postural / Incidence of TEAE: Fatigue / Incidence of TEAE: Headache / Incidence of TEAE: Nausea / Incidence of TEAE: Oropharyngeal pain / Incidence of TEAE: Presyncope / Incidence of TEAE: Pruritus: n = 8
[2] = system: healthy male subjects; test: ECG, QTcF interval; format: in vivo, human
Outline: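 Randomized, double-blind, placebo-controlled single ascending dose study in healthy men, dosed 3–200 mg after an overnight fast. 12-lead ECGs were recorded in triplicate, 1 min apart, after 5 min rest in the semi-recumbent position, at scheduled times. QTc and other intervals were derived automatically from the digital ECGs by the Marquette 12SL algorithm.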

[3] = target: SERT (Homo sapiens, UniProt P31645); test: In vitro binding affinity, SERT; details: read-out: Ki, SERT; preclinical in vitro panel
[4] = target: μ receptor (Homo sapiens, UniProt P35372); test: In vitro binding affinity, μ receptor
[5] = target: sigma non‐opioid intracellular receptor 1 (Homo sapiens, UniProt Q99720); test: In vitro binding affinity, sigma non-opioid intracellular receptor 1
[6] = system: dogs; test: Preclinical multiple dose toxicology study in dogs; format: in vivo
[7] = system: dogs; test: Preclinical dog cardiovascular study; format: in vivo; details: any dose

Sequence of μ receptor (P35372 whole entry): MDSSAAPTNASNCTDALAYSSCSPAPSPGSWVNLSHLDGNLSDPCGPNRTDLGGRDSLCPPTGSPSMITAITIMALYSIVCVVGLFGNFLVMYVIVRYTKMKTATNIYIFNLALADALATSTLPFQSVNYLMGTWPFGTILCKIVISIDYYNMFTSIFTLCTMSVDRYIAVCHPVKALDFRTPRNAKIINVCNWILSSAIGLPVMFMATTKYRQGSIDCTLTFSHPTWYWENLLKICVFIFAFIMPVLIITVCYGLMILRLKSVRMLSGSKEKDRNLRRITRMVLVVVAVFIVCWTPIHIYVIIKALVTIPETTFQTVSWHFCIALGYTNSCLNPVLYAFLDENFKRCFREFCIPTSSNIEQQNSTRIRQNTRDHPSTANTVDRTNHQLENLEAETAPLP
Sequence of SERT (P31645 whole entry, species assumed): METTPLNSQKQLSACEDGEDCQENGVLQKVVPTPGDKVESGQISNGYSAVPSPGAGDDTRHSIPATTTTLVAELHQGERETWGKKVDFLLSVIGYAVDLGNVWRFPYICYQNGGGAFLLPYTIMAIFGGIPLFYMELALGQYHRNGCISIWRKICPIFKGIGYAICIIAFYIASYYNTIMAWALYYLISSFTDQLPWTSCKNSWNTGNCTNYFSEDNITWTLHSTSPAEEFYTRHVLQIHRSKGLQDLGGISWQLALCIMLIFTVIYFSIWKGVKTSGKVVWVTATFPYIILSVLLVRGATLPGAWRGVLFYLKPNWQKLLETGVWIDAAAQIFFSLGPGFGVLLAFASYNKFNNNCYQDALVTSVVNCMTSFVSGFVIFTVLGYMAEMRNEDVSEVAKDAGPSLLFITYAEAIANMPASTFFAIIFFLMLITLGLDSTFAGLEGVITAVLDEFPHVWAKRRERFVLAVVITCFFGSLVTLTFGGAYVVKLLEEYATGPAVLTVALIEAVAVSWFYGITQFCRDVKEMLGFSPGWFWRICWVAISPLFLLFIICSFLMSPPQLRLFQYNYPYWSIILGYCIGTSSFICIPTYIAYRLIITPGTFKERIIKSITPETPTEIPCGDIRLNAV
Sequence of sigma non‐opioid intracellular receptor 1 (Q99720 whole entry, species assumed): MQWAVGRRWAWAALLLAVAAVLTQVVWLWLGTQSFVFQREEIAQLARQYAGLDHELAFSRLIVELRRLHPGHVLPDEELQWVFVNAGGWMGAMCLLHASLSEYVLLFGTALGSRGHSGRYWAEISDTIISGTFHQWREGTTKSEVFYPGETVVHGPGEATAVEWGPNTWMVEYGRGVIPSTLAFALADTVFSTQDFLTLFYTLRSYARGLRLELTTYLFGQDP

CN1CCC23CCCCC2C1Cc1ccc(C(N)=O)cc13 (stereo not drawn) [ALKS 7119, (9α, 13α)‐17‐methylmorphinan‐3‐carboxamide]
64%: Subjects reporting TEAEs ([1]; all ALKS 7119 doses, 51 of 80 subjects (placebo 40%))
35 nM: Ki [3]
600 nM: Ki ([4]; read-out: Ki, μ receptor, preclinical in vitro panel)
1: Incidence of TEAE: Somnolence ([1]; 75 mg single oral dose) | Incidence of TEAE: Presyncope ([1]; 100 mg single oral dose) | Incidence of TEAE: Vomiting ([1]; 100 mg single oral dose) | Incidence of TEAE: Dizziness ([1]; 125 mg single oral dose) | Incidence of TEAE: Pruritus ([1]; 125 mg single oral dose) | Incidence of TEAE: Dizziness ([1]; 150 mg single oral dose) | Incidence of TEAE: Fatigue ([1]; 150 mg single oral dose) | Incidence of TEAE: Somnolence ([1]; 150 mg single oral dose) | Incidence of TEAE: Vomiting ([1]; 150 mg single oral dose) | Incidence of TEAE: Somnolence ([1]; 175 mg single oral dose) | Incidence of TEAE: Fatigue ([1]; 200 mg single oral dose) | Incidence of TEAE: Presyncope ([1]; 200 mg single oral dose) | Incidence of TEAE: Somnolence ([1]; 200 mg single oral dose)
900 fold: Affinity for sigma non-opioid intracellular receptor 1 lower than for SERT [5]
2: Incidence of TEAE: Vomiting ([1]; 75 mg single oral dose) | Incidence of TEAE: Dizziness postural ([1]; 100 mg single oral dose) | Incidence of TEAE: Somnolence ([1]; 100 mg single oral dose) | Incidence of TEAE: Headache ([1]; 125 mg single oral dose) | Incidence of TEAE: Nausea ([1]; 125 mg single oral dose) | Incidence of TEAE: Headache ([1]; 150 mg single oral dose) | Incidence of TEAE: Dizziness ([1]; 200 mg single oral dose) | Incidence of TEAE: Pruritus ([1]; 200 mg single oral dose)
4: Incidence of TEAE: Presyncope ([1]; 175 mg single oral dose)
3: Incidence of TEAE: Headache ([1]; 100 mg single oral dose) | Incidence of TEAE: Nausea ([1]; 100 mg single oral dose) | Incidence of TEAE: Presyncope ([1]; 150 mg single oral dose) | Incidence of TEAE: Headache ([1]; 200 mg single oral dose) | Incidence of TEAE: Nausea ([1]; 200 mg single oral dose)
0: Incidence of TEAE: Dizziness ([1]; 100 mg single oral dose) | Incidence of TEAE: Fatigue ([1]; 100 mg single oral dose) | Incidence of TEAE: Oropharyngeal pain ([1]; 100 mg single oral dose) | Incidence of TEAE: Pruritus ([1]; 100 mg single oral dose) | Incidence of TEAE: Dizziness postural ([1]; 125 mg single oral dose) | Incidence of TEAE: Fatigue ([1]; 125 mg single oral dose) | Incidence of TEAE: Oropharyngeal pain ([1]; 125 mg single oral dose) | Incidence of TEAE: Presyncope ([1]; 125 mg single oral dose) | Incidence of TEAE: Somnolence ([1]; 125 mg single oral dose) | Incidence of TEAE: Vomiting ([1]; 125 mg single oral dose) | Incidence of TEAE: Dizziness postural ([1]; 150 mg single oral dose) | Incidence of TEAE: Oropharyngeal pain ([1]; 150 mg single oral dose) | Incidence of TEAE: Pruritus ([1]; 150 mg single oral dose) | Incidence of TEAE: Dizziness ([1]; 175 mg single oral dose) | Incidence of TEAE: Dizziness postural ([1]; 175 mg single oral dose) | Incidence of TEAE: Fatigue ([1]; 175 mg single oral dose) | Incidence of TEAE: Headache ([1]; 175 mg single oral dose) | Incidence of TEAE: Oropharyngeal pain ([1]; 175 mg single oral dose) | Incidence of TEAE: Pruritus ([1]; 175 mg single oral dose) | Incidence of TEAE: Vomiting ([1]; 175 mg single oral dose) | Incidence of TEAE: Dizziness postural ([1]; 200 mg single oral dose) | Incidence of TEAE: Oropharyngeal pain ([1]; 200 mg single oral dose) | Incidence of TEAE: Vomiting ([1]; 200 mg single oral dose)
30 to 60 ms: QTcF interval increases compared to baseline ([2]; doses of ≥50 mg)
475 ms: Highest individual QTcF value ([2]; subject treated with 200 mg)
17 fold: Affinity for μ receptor lower than for SERT [4]
97.2 mg: human equivalent dose (HED) of NOAEL ([6]; dog NOAEL)
No changes in QT intervals: QT intervals [7]
33 ms: Increase of QTcF compared to baseline at highest individual value ([2]; subject treated with 200 mg)
8.8%: Subjects with QTcF increases from baseline of 30–60 ms ([2]; all ALKS 7119 groups, only at 50 mg or higher, none in placebo)
5: Incidence of TEAE: Nausea ([1]; 150 mg single oral dose) | Incidence of TEAE: Nausea ([1]; 175 mg single oral dose)
3 mg/kg: NOAEL ([6]; dogs, multiple dose toxicology)
